Legend:
Monkey [1] = experiment: Efficiency of chelation measured as net iron excretion/total iron-binding capacity of 150 umol/kg compound administered sc in monkeys; type: functional, Cercopithecidae
Outline: (§1)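 Cebus apella monkeys iron-overloaded with iv iron dextran (~500 mg Fe/kg), rested ≥60 days. Dosed sc as aqueous suspension or sodium salt solution (DFO in sterile H2O, 1 mL/kg). Feces and urine collected at 24 h intervals from 4 days pre-dose to 5 days post-dose; iron by flame AA. Efficiency is 2-day post-dose iron minus 4-day baseline mean, divided by theoretical output. n = 4; mean ± SEM.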

Monkey [2] = experiment: Efficiency of chelation measured as net iron excretion/total iron-binding capacity of 300 umol/kg compound administered po in monkeys; type: functional, Cercopithecidae
Monkey [3] = experiment: Efficiency of chelation measured as net iron excretion/total iron-binding capacity of 300 umol/kg compound administered sc in monkeys; type: functional, Cercopithecidae; outline: as §1
Rattus norvegicus [4] = experiment: Efficiency of chelation measured as net iron excretion/total iron-binding capacity of 300 umol/kg compound administered po in rats; type: functional
Outline: (§2)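 Bile duct-cannulated male Sprague-Dawley rats (~450 g), anesthetized with sodium pentobarbital 55 mg/kg ip. Chelator given po or sc in 40% Cremophor RH-40/water. Bile collected every 3 h for 24 h, urine at 24 h; iron by flame AA. Net excretion is treated minus control. Theoretical output assumes 1:1 or 2:1 ligand/iron by denticity. n = 4; mean ± SEM.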

Rattus norvegicus [5] = experiment: Efficiency of chelation measured as net iron excretion/total iron-binding capacity of 300 umol/kg compound administered sc in rats; type: functional; outline: as §2
Monkey [6] = experiment: Efficiency of chelation measured as net iron excretion/total iron-binding capacity of 150 umol/kg compound administered sc in monkey; type: functional, Cercopithecidae; outline: as §1
Monkey [7] = experiment: Efficiency of chelation measured as net iron excretion/total iron-binding capacity of 75 umol/kg compound administered sc in monkey; type: functional, Cercopithecidae; outline: as §1
Rattus norvegicus [8] = experiment: Efficiency of chelation measured as net iron excretion/total iron-binding capacity of 150 umol/kg compound administered po in rats; type: functional; outline: as §2
Rattus norvegicus [9] = experiment: Efficiency of chelation measured as net iron excretion/total iron-binding capacity of 150 umol/kg compound administered sc in rats; type: functional; outline: as §2
Monkey [10] = experiment: Efficiency of chelation measured as net iron excretion/total iron-binding capacity of 150 umol/kg compound administered po in monkey; type: functional, Cercopithecidae

| Compound | Efficiency (Monkey [1]) [%] | Efficiency (Monkey [2]) [%] | Efficiency (Monkey [3]) [%] | Efficiency (Rattus norvegicus [4]) [%] | Efficiency (Rattus norvegicus [5]) [%] | Efficiency (Monkey [6]) [%] | Efficiency (Monkey [7]) [%] | Efficiency (Rattus norvegicus [8]) [%] | Efficiency (Rattus norvegicus [9]) [%] | Efficiency (Monkey [10]) [%] |
| --- | --- | --- | --- | --- | --- | --- | --- | --- | --- | --- |
| O=C(O)[C@H]1CSC(c2ccc(O)cc2O)=N1 | 5.6 | 5.3 | 5.3 | 2.9 | 2.1 |  |  |  |  |  |
| O=C(O)[C@H]1CSC(c2cc(CCCOCCCOCCCc3cc(C4=N[C@@H](C(=O)O)CS4)c(O)cc3O)c(O)cc2O)=N1 |  |  |  |  |  | 2.1 | 3.2 | 0.9 | 6.5 |  |
| CC(=O)N(O)CCCCCNC(=O)CCC(=O)N(O)CCCCCNC(=O)CCC(=O)N(O)CCCCCN [DEFEROXAMINE] |  |  |  |  |  | 5.5 |  | 1.1 | 2.8 | 0.1 |
